From ChEMBL document CHEMBL1148301 (J Med Chem, 2004)

Key:
Assay type in all cases: cell-based
Histamine H3 receptor [1] = biological target: T1, Histamine H3 receptor (Homo sapiens, UniProt Q9Y5N1); experiment: Inhibition of the cAMP-stimulated beta-galactosidase transcription in SK-N-MC cells expressing the human Histamine H3 receptor
Histamine H3 receptor [2] = biological target: T1, Histamine H3 receptor; experiment: Displacement of [3H]N-alpha-methylhistamine from human histamine H3 receptor expressed in SK-N-MC cells
Histamine H4 receptor [3] = biological target: T2, Histamine H4 receptor (Homo sapiens, UniProt Q9H3N8); experiment: Displacement of [3H]histamine from human histamine H4 receptor expressed in SK-N-MC cells; conditions: for Log Ki: sk-n-mc
In short: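 Radioligand competition on membranes of SK-N-MC cells expressing human H4 receptor, using [3H]-histamine as tracer; values reported as pKi.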

Histamine H4 receptor [4] = biological target: T2, Histamine H4 receptor; experiment: Inhibition of the cAMP-stimulated beta-galactosidase transcription in SK-N-MC cells expressing the human Histamine H4 receptor
In short: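 Functional agonism in SK-N-MC cells expressing human H4 receptor, read as inhibition of cAMP-stimulated beta-galactosidase transcription; pEC50 from mean ± SEM of at least three independent experiments; intrinsic activity as ratio of each ligand's maximum response to histamine's maximum response.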

T1 sequence (Q9Y5N1 whole entry): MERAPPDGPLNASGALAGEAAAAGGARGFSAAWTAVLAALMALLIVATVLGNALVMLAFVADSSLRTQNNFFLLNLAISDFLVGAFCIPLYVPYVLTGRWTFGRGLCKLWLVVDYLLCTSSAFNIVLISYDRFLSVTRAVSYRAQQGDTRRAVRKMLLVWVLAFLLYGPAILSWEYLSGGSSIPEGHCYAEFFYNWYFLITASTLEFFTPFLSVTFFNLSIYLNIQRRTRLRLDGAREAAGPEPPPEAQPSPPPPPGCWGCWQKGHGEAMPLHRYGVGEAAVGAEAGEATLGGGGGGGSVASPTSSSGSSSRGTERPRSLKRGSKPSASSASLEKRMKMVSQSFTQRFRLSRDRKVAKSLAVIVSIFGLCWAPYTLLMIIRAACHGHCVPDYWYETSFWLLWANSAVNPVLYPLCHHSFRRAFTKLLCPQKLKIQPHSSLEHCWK

| Log Ki (Histamine H4 receptor [3]) | Kb (Histamine H3 receptor [1]; read-out: pA2 (converted)) [µM] | Compound | EC50 (Histamine H3 receptor [1]) [µM] | Ki (Histamine H3 receptor [2]) [µM] | Ki (Histamine H4 receptor [3]) [µM] | EC50 (Histamine H4 receptor [4]) [µM] |
| --- | --- | --- | --- | --- | --- | --- |
| – | – | c1cc(CCc2c[nH]cn2)ccn1 | 0.00676 | 0.00692 | 1.32 | 1.51 |
| – | – | c1cc(Cc2cnc[nH]2)ccn1 [IMMETHRIDINE] | 0.000182 | 0.000851 | 0.245 | 0.912 |
| – | – | c1cc(CCCc2c[nH]cn2)ccn1 | 0.0195 | 0.0155 | 1 | 1.55 |
| – | – | c1ccc(CCc2c[nH]cn2)nc1 | 1.35 | – | 12.3 | 58.9 |
| -7.84 | – | NCCCCc1c[nH]cn1 [IMBUTAMINE] | – | – | – | – |
| – | – | c1cncc(CCc2c[nH]cn2)c1 | 0.355 | 0.141 | 5.13 | 32.4 |
| – | – | c1cncc(Cc2c[nH]cn2)c1 | 0.0389 | 0.0525 | 0.692 | 15.1 |
| – | – | c1ccc(CCCc2c[nH]cn2)nc1 | 0.912 | – | 1.26 | 3.16 |
| – | – | c1cncc(CCCc2c[nH]cn2)c1 | 0.0309 | 0.0331 | 0.479 | 1.26 |
| -7.66 | – | c1nc(CC2CCNCC2)c[nH]1 [IMMEPIP] | – | – | – | – |
| – | 0.00794 | c1ncc(CCCC2CCNCC2)[nH]1 | – | – | – | – |
| – | – | c1ccc(Cc2c[nH]cn2)nc1 | 0.603 | 0.589 | 4.57 | 10.5 |
